Compounds with a hit are over-represented: about 0.4% of the library has one in this group of screens.
ERp5 block: inhibitors of human ERp5; Q15084; ERp5 insulin aggregation, absorbance 650 nm, 90 min; inhibition, % at 9.99 µM; actives 0.05% (n = 350,000); AID 651711;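 active = mean replicate inhibition above about 25%, with every replicate also reaching it, limit read from the data, passing the limit was not always enough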
PDI turbidity: PDI (human) enzyme inhibition; P07237; actives 0.052% (n = 350,000); PDI insulin aggregation turbidity, A650, 90 min; AID 588391; inhibition, % at 10 µM;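 active = mean inhibition across replicates of 30% or more, whatever share of single replicates reach that level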
Target sequence (P07237 whole entry, looked up): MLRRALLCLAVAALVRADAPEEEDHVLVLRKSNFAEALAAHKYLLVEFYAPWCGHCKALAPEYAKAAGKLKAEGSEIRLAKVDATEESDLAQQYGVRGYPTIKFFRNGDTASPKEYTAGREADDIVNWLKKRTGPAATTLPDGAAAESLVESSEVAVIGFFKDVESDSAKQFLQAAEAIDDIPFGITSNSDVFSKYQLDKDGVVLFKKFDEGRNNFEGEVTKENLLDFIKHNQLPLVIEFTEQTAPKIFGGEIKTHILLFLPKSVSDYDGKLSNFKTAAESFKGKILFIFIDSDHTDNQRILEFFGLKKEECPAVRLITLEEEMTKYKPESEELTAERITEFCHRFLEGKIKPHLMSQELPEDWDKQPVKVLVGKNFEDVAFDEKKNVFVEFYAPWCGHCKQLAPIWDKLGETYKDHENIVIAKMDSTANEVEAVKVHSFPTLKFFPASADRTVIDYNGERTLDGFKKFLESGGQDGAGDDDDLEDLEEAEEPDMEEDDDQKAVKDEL
TbMetRS inhib: blocks T. brucei methionyl-tRNA synthetase activity; purified T. brucei MetRS, ATP depletion, Kinase-Glo luminescence; inhibition, % at 11.9 µM; actives 0.4% (n = 360,000);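 active = inhibition above a per-plate cutoff of the control wells' mean inhibition plus 3 SD, cut at about 5.5% in these data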
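assay system = parasite MetRS enzyme | timing = 15 min preincubation, 2 h reaction, all 25 °C | evaluation = percent inhibition relative to median high and low control wells | medium = HEPES buffer containing pyrophosphatase, BSA, spermine, DTT | compound = single dose, 11.9 µM final nominal, 0.9% final DMSO | detection = Kinase-Glo luminescence, ATP depletion format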
Tb MetRS conf: confirmation of Trypanosoma brucei MetRS inhibitors; shares compounds with TbMetRS inhib; T. brucei MetRS enzyme, luminescence (ATP depletion); inhibition, % at 11.9 µM; actives 93% (n = 1,400); AID 624412; in the data active = inhibition above about 7%
Jurkat tox: Jurkat T cell cytotoxicity for MetRS hits | shares compounds with TbMetRS inhib | Jurkat cells viability, ATP luminescence | inhibition, % at 8.3 µM | actives 12% (n = 1,400); in the data active = inhibition above about 15%
Tb MetRS inh FP: orthogonal test for Trypanosoma brucei MetRS inhibitors. shares compounds with TbMetRS inhib. AID 651607. actives 44% (n = 1,400). inhibition, % at 11.9 µM. purified T. brucei MetRS, fluorescence polarization; in the data active = inhibition above about 17%
Each line names hits and unclear results; the compound was inactive in the other large screens (follow-up assays come after a bar, where shown).

O=C(Cn1c(NCCO)nc2ccccc21)c1ccc([N+](=O)[O-])cc1	TbMetRS inhib 20 | Tb MetRS conf inactive | Jurkat tox inactive | Tb MetRS inh FP inactive
O=C(CSc1nc2ncc(Cl)cc2[nH]1)NCCc1ccc(F)cc1	none
CCC(=O)N(C)C[C@H]1Oc2cc(-c3ccncc3)ccc2S(=O)(=O)N([C@@H](C)CO)C[C@H]1C	none (no result: PDI turbidity, TbMetRS inhib)
O=C(CSc1ncc(-c2ccccc2)[nH]1)Nc1cccc(O)c1	TbMetRS inhib 5.6 | Tb MetRS conf 13.4 | Jurkat tox inactive | Tb MetRS inh FP inactive
COc1ccc(NC(=O)c2cccc(Oc3ccc([N+](=O)[O-])cc3Cl)c2)cc1	none
COCC(=O)Nc1ccc2c(c1)[C@H]1C[C@@H](CC(=O)N(C)C)O[C@H](CO)[C@H]1O2	none (no result: PDI turbidity, TbMetRS inhib)
CCS(=O)(=O)N1CC2(CN(Cc3ccc(OC)cc3)[C@@H](CO)c3c2c2ccc(OC)cc2n3C)C1	none (no result: PDI turbidity, TbMetRS inhib)
CCN(CC)c1ccc(/C=N/NC(=O)Cc2nnc(NC(=O)Nc3ccccc3)s2)cc1	TbMetRS inhib 8.4 | Tb MetRS conf 9.2 | Jurkat tox inactive | Tb MetRS inh FP inactive
CC(=O)N[C@H]1[C@H](O/N=[N+](\[O-])N2CCCC2)OC(CO)[C@@H](O)[C@@H]1O (some centres not stated)	none (no result: PDI turbidity, TbMetRS inhib)
O=C(Cc1ccc([N+](=O)[O-])cc1)Nc1ccc(Cl)cc1	none
Cc1cccc(OCCCC(=O)Nc2nc3ccccc3[nH]2)c1	TbMetRS inhib 63 | Tb MetRS conf 67 | Jurkat tox inactive | Tb MetRS inh FP 46
O=C1CC(C(=O)Nc2cccc(F)c2)n2c(nc3ccccc32)N1 (configuration not stated)	none
COc1ccc(N2C(=O)C(CC(=O)Nc3ccc(Cl)cc3)N(NC(=O)c3cccc(F)c3)C2=S)cc1 (configuration not stated)	TbMetRS inhib 39 | Tb MetRS conf 51 | Jurkat tox inactive | Tb MetRS inh FP 24
COc1cccc(NC(=O)N2C[C@H](O)COC[C@H]3O[C@@H](CC(=O)N(C)C)CC[C@@H]32)c1	none (no result: PDI turbidity, TbMetRS inhib)
COc1ccc(NC(=O)C2CC(=O)n3c(nc4ccccc43)N2)cc1 (configuration not stated)	none
COc1ccc(S(=O)(=O)N(C)C[C@H]2OCCCC[C@H](C)Oc3ccc(NC(=O)CCCN(C)C)cc3C(=O)N([C@H](C)CO)C[C@@H]2C)cc1	none (no result: PDI turbidity, TbMetRS inhib)
O=C(CCc1nc2ccccc2[nH]1)NCc1ccc2c(c1)OCO2	TbMetRS inhib 19.5 (no result: PDI turbidity) | Tb MetRS conf 36.4 | Jurkat tox inactive | Tb MetRS inh FP inactive
O=c1[nH]c2ccccc2c(=O)n1Cc1ccco1	none (no result: ERp5 block)
O=C(CCN1CCCCC1)NCC[C@H]1CC[C@@H](NC(=O)Cc2cccnc2)[C@H](CO)O1	none (no result: PDI turbidity, TbMetRS inhib)
CO[C@@H]1CN(C)C(=O)c2ccc(NC(C)=O)cc2OC[C@H](C)N(C(=O)CC2CC2)C[C@@H]1C	none (no result: PDI turbidity, TbMetRS inhib)
NCC[C@H]1CC[C@H](NS(=O)(=O)Cc2ccccc2)[C@H](CO)O1	none (no result: PDI turbidity, TbMetRS inhib)
O=C(N[C@H]1CC[C@H](CCNC(=O)C2CCCCC2)O[C@@H]1CO)c1ccncc1	none (no result: PDI turbidity, TbMetRS inhib)
COc1ccc(NC(=O)N(C)C[C@H]2Oc3ccc(NC(=O)CCCCCC(=O)Nc4ccccc4N)cc3CC(=O)N([C@H](C)CO)C[C@H]2C)cc1	none (no result: PDI turbidity, TbMetRS inhib)
CC(=O)c1ccc(N2CCN(C(=O)C(=O)c3c(C)[nH]c4ccccc34)CC2)cc1	none
Cc1c(C(=O)C(=O)N2CCN(Cc3ccc4c(c3)OCO4)CC2)c2ccccc2n1C	none
O=C(CSc1ccc(-c2nc3ccccc3[nH]2)cn1)N1CCN(C(=O)c2ccco2)CC1	TbMetRS inhib 7.8 (no result: ERp5 block) | Tb MetRS conf 14.7 | Jurkat tox 15.2 | Tb MetRS inh FP inactive
CN(C(=O)CSc1nc2ccc(Cl)cc2[nH]1)C1CCS(=O)(=O)C1 (configuration not stated)	TbMetRS inhib 10.5 | Tb MetRS conf 36.2 | Jurkat tox inactive | Tb MetRS inh FP 24.1
O=C(C/C=N\OCc1ccc([N+](=O)[O-])cc1)Nc1ccc(Cl)cc1	TbMetRS inhib 74 | Tb MetRS conf 101 | Jurkat tox inactive | Tb MetRS inh FP 80
COc1ccc2[nH]c(=O)c(CNC3CCCCC3)cc2c1	none (no result: ERp5 block)
Fc1cccc(CSc2nc3ncccc3[nH]2)c1	none (no result: ERp5 block)
O=C(NCCc1nc2ccccc2[nH]1)/C(=C/c1ccc2c(c1)OCO2)NC(=O)c1ccccc1Cl	none (no result: ERp5 block)
C[C@@H]1CN([C@@H](C)CO)C(=O)c2cc(NC(=O)Cc3cn(C)c4ccccc34)ccc2O[C@@H]1CN(C)S(=O)(=O)c1cccs1	none (no result: PDI turbidity, TbMetRS inhib)
CN(C)CCn1ccc(O)c(Cc2ccc(Cl)cc2)c1=O	none
Cc1ccnc(NCc2ccc(Br)cc2)c1	TbMetRS inhib 6.0 | Tb MetRS conf 15.1 | Jurkat tox inactive | Tb MetRS inh FP inactive
CC(C)CC1NC(=O)N(CC(=O)Nc2ccccc2-c2ccccc2)C1=O (configuration not stated)	none
O=C(c1ccccc1)c1ccc(-n2cnnc2)c([N+](=O)[O-])c1	TbMetRS inhib 24 | Tb MetRS conf 44 | Jurkat tox inactive | Tb MetRS inh FP 26
Cc1ccc(SCc2nc3ccccc3n2CC(=O)Nc2ccc(Cl)cc2)cc1	TbMetRS inhib 16.7 (no result: ERp5 block) | Tb MetRS conf 21.8 | Jurkat tox inactive | Tb MetRS inh FP 89.4
O=C(CCn1c(=O)oc2ccccc21)Nc1ccc2c(c1)OCCO2	TbMetRS inhib 21 (no result: PDI turbidity) | Tb MetRS conf inactive | Jurkat tox inactive | Tb MetRS inh FP inactive
O=c1c(Cc2ccc(Cl)cc2Cl)c(O)ccn1CC(F)(F)F	TbMetRS inhib 9.0 | Tb MetRS conf 14.1 | Jurkat tox inactive | Tb MetRS inh FP inactive
Cc1[nH]c2ccc(Cl)cc2c(=O)c1CN1CCCC1	TbMetRS inhib 45.5 | Tb MetRS conf 48.3 | Jurkat tox inactive | Tb MetRS inh FP 28.3
COc1ccc2[nH]c(C)c(C(=O)CN3CCN(C(=O)c4ccco4)CC3)c2c1	none (no result: ERp5 block)
CN1[C@@H]2Cn3c(ccc(-c4cccc(F)c4)c3=O)[C@H]1[C@@H](C(=O)N1CCCCC1)[C@@H]2CO	none (no result: PDI turbidity, TbMetRS inhib)
Cc1noc(C)c1S(=O)(=O)N(C)C[C@H]1Oc2ccc(NC(=O)CCCN(C)C)cc2C(=O)N([C@@H](C)CO)C[C@H]1C	none (no result: PDI turbidity, TbMetRS inhib)
Cc1ccc(S(=O)(=O)Nc2ccc3c(c2)C(=O)N([C@H](C)CO)C[C@@H](C)[C@H](CN(C)S(=O)(=O)c2cn(C)cn2)O3)cc1	none (no result: PDI turbidity, TbMetRS inhib)
COc1ccc(NC(=O)c2ccc(-n3cccn3)c([N+](=O)[O-])c2)cc1	none
O=S(=O)(c1ccccc1)N1CCCCN2[C@H](CO)[C@H](c3ccc(-c4cncnc4)cc3)[C@H]2C1	none (no result: PDI turbidity, TbMetRS inhib)
Cc1ccc2nc(SCC(=O)Nc3ccc(F)c([N+](=O)[O-])c3)[nH]c2c1	TbMetRS inhib 39 | Tb MetRS conf 50 | Jurkat tox 19 | Tb MetRS inh FP 27
O=C(Nc1ccc(Cl)cc1)N[C@H]1CC[C@@H](CCn2cc(-c3ccccc3F)nn2)O[C@H]1CO	none (no result: PDI turbidity, TbMetRS inhib)

Screening results as filed in PubChem BioAssay.
